The list is not random: actives were taken first. Their share in the collection is about 4.6%.
M18AAP inhibitor: PfM18AAP enzyme inhibition. recombinant PfM18AAP, H-Glu-NHMec fluorogenic cleavage. inhibition, % at 7.35 µM. 1.2% of 290,000 active. AID 1822;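 active means inhibition above the campaign mean inhibition over all tested compounds plus 3 SD, cut at about 28% in these data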;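 further: 0% = plate median of test compound wells and 100% = 2 mM ZnCl2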
HDAC3 inhib: blocks human histone deacetylase 3; O15379; recombinant HDAC3, fluorogenic peptide/trypsin coupled, fluorescence; inhibition, % at 8.3 µM; 0.15% of 320,000 active; AID 2718; in the data active means inhibition above about 26%, passing the limit was not always enough; inconclusive means no clear call, values can overlap the other calls
Rtt109 HAT inh: inhibitors of Candida albicans Rtt109/Vps75 histone acetyltransferase; Q5AAJ8; 0.16% of 330,000 active; AID 540336; purified Rtt109/Vps75, ThioGlo CoA-SH fluorescence, 4 h; inhibition, % at 34.9 µM;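 active means inhibition of at least 50% in every replicate; inconclusive means best replicate reaches 50% inhibition but some replicates fall short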
Target sequence (Q5AAJ8 whole entry, looked up): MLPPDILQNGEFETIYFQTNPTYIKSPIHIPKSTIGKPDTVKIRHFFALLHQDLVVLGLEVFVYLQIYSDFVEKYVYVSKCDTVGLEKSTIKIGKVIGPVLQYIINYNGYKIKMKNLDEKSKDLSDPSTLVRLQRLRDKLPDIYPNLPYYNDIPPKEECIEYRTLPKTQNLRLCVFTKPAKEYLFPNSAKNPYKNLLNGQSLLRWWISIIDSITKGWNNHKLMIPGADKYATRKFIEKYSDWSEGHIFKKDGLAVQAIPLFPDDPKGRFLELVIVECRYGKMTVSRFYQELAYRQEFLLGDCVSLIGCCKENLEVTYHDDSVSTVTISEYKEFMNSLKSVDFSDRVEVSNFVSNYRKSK
FAS TE block: blocks the thioesterase domain of human fatty acid synthase; recombinant FAS-TE, OMFH fluorogenic substrate, fluorescence endpoint; inhibition, % at 15 µM; 0.67% of 360,000 active;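 active means compounds whose normalised, plate-corrected inhibition of enzyme fluorescence in the single-dose primary screen is 50% or more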;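 further: 0% = DMSO with enzyme and 100% = substrate without enzyme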
UCH37 inh: blocks the human deubiquitinase UCH37; Q9Y5K5; purified proteasome/UCH37, Ub-AMC cleavage fluorescence; inhibition, % (concentration not given with the values); 0.33% of 330,000 active; AID 588478;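 active means mean inhibition over replicate wells above about 20%, limit read from the data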;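 further: 0% = compound-free wells with enzyme and 100% = wells lacking proteasome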
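Material: human UCH37 enzyme supplied as purified proteasome complex. Measure: % inhibition of Ub-AMC cleavage fluorescence. Medium: pH 7.4 Tris-HCl (50 mM) with ovalbumin, ATP-MgCl2, DTT. Times: 30 min preincubation with enzyme, 25 min cleavage at room temperature. Detection: AMC fluorescence intensity at 355/460 nm.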
ALR inh: human ALR oxidase inhibition via reduced H2O2. P55789. 3.8% of 290,000 active. purified ALR, DTT oxidation, H2O2 HRP-luminol luminescence. inhibition, % (concentration not given with the values);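 active means mean replicate inhibition above about 79%, with every replicate also reaching it, limit read from the data; inconclusive means only one of the two criteria met; inactive means mean below limit and not every replicate reaching it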
Target sequence (P55789 whole entry, looked up): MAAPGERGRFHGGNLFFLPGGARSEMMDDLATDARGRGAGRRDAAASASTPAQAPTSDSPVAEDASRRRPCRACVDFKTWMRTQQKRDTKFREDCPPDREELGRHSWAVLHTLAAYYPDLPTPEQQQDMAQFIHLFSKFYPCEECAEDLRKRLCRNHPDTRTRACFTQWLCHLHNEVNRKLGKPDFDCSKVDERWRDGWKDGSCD
An asterisk follows results filed as active; i = inactive; ? = inconclusive; . = no result shown; ! = not active in a repeat.

SMILES	M18AAP inhibitor	HDAC3 inhib	Rtt109 HAT inh	FAS TE block	UCH37 inh	ALR inh
O=C(CCN1CCN(C(c2ccccc2)c2ccccc2)CC1)N/N=C/c1ccc(O)cc1	3	1	-3	-4	.	98*
Cc1ccc(NC(=O)c2cc([N+](=O)[O-])ccc2N2CCOCC2)cc1S(=O)(=O)N1CCOCC1	-10	2	27	38	10	3
CC(C)CCn1c(=O)c2ccccc2n2c(=S)[nH]nc12	29*	-5	2	2	5	53
CCOc1cccc(/C=C2\NC(=S)N(c3ccccc3)C2=O)c1O	6	-1	5	-2	.	?
Cc1ccc(C(=O)C(C)N(C(=O)c2ccc(Cl)cc2Cl)N2C(=O)CCCC2=O)cc1 (stereo unspecified)	-13	-1	0	4	4	-12
CNC(=O)N(O)C1N(N=Cc2c(F)cccc2Cl)C(=S)SC1(C)C (stereo unspecified)	.	.	.	.	6	.
CC(=NNC(=O)C1COc2ccccc2O1)c1ccc(Br)s1 (stereo unspecified)	.	.	.	.	4	.
CN(C(=O)c1ccc(NC(=O)Cc2cccc(NC(=O)C3CCCN(S(=O)(=O)c4cccc([N+](=O)[O-])c4)C3)c2)cc1)C1CC1 (stereo unspecified)	.	.	-6	28	2	.
Clc1ccc(CSc2nc3ccncc3[nH]2)cc1	8	-3	1	-12	5	90*
COc1ccc(NCc2cc(=O)[nH]c3ccccc23)cc1	2	0	-2	-4	4	99*
CCNC(=S)NNC(=S)NCc1ccccc1	32*	-6	-9	-6	1	50
CCOc1ccc(N2CC(C(=O)Nc3ccccc3N3CCCC3)CC2=O)cc1 (stereo unspecified)	6	3	9	-4	.	94*
CCOC(=O)[C@H]1[C@H]2COc3cc(OC)ccc3[C@@H]2N2C(=O)c3cc(F)ccc3NC(=O)[C@@]12C	.	1	0	1	-2	-1
COc1cc(/C=C(\C#N)c2nc3ccccc3[nH]2)cc(OC)c1O	9	5	1	-39	8	99*
Cc1ccc(S(=O)(=O)N=C(c2ccc(F)cc2)N2CCCC2)cc1	.	.	.	.	2	.
O=C(NC1CCCC1)C1CCCN(S(=O)(=O)c2cnc[nH]2)C1 (stereo unspecified)	4	-2	2	-4	1	96*
Cc1ccc(NC(=O)NC(=O)CN2CCN(c3ccc(O)cc3)CC2)c(C)c1	30*	0	0	-3	0	99*
FC(F)(F)c1ccccc1NC(=S)N1CCCC1	6	2	-10	-6	1	3
Cc1cccc(NCc2nc3ccccc3n2C)c1	-1	.	-5	1	5	-1
CN(c1nnc(N)s1)C1CCCCC1	2	-2	-9	-2	0	99*
COc1cccc(OCC(O)CN2CCN(c3ccccc3)CC2)c1 (stereo unspecified)	-2	-4	-3	-5	6	96*!
Clc1ccc(C2=NNC(=NCc3ccc4c(c3)OCO4)SC2)cc1	-6	12	9	5	3	0
Cc1ccc(Nc2c(-c3ccc(N4CCOCC4)cc3)nc3ncccn23)cc1C	3	-2	3	12	-29	94*
COc1cc(/C=C/C(=O)c2ccc3c(c2)OCO3)cc(Cl)c1O	32*	15	26	-2	6	6
S=c1[nH]nc(-c2ccco2)n1N=Cc1c(Cl)cccc1Cl	.	.	.	.	6	.
SMILES	M18AAP inhibitor	HDAC3 inhib	Rtt109 HAT inh	FAS TE block	UCH37 inh	ALR inh
CCc1nnc(NC(=O)CSc2nnnn2C)s1	-17	-7	4	-1	4	99*
Cc1nn2c(NCCCN(C)C)c3c(nc2c1-c1ccccc1)CCC3	-1	1	-9	-3	-3	88*
COc1cc(C=NNC(=O)c2ccc(CSc3nc4ccccc4[nH]3)cc2)cc(OC)c1OC	.	.	.	.	-13	.
Cc1ccc(-n2c(CCC(=O)O)ccc2-c2cccs2)cc1	-11	-11	9	-2	1	94*
Brc1cccc(C=NNc2nn[nH]n2)c1	.	.	.	.	4	.
CCC1(c2ccc(Cl)cc2)NC(=S)N(c2ccc(C)cc2)N1 (stereo unspecified)	10	3	30	15	1	-4
Cc1cccc(NC(=S)N(Cc2cccs2)Cc2cc3cc(C)ccc3[nH]c2=O)c1	2	-1	-2	24	4	-6
COc1ccc(C(=O)NC(=S)NNC(=O)Cc2cccs2)cc1	17	1	3	-6	2	99*
COc1ccc2[nH]c(C(=O)O)c(CCNC(C)=O)c2c1	1	-24	5	-6	-11	.
O=c1[nH]c2ccc(NC(=S)Nc3ccccc3)cc2[nH]1	1	-10	6	-3	2	90*
C/C(=N\NC(=O)COc1ccccc1)c1ccc(O)cc1	1	6	2	-1	.	100*
Nc1ccc(-c2nc3ccc(N)cc3s2)cc1	3	-388	-12	-5	i	99*
O=C(O)c1ccc(/C=C2/SC(=S)N(Cc3ccccc3)C2=O)cc1	-10	2	-3	21	9	3
NS(=O)(=O)c1ccc(CCNC(=O)CN2CCN(c3ccccc3O)CC2)cc1	5	-3	20	-7	5	99*
CN(C)c1ccc(NC(=O)Nc2ccc3snnc3c2)cc1	-26	-2	-6	-3	-3	95*
Cc1ccc(N2CCN(CCCN3C(=O)C4CCCN4C3=O)CC2)cc1 (stereo unspecified)	1	-1	2	-7	6	98*
OC(CSc1ccc(F)cc1)CN1CCN(c2ccccc2)CC1 (stereo unspecified)	-2	-2	-5	3	0	87*
COc1cccc(C=NNc2snc(SC)c2C#N)c1	.	.	.	.	6	.
O=C(O)c1cccc(NC(=S)NN=Cc2ccccc2OCc2ccc(Br)cc2)c1	.	.	.	.	12	.
CN(C)CCCn1c2c(c(SCC(=O)Nc3ccc4c(c3)OCO4)nc1=O)CCCC2	.	-1	-11	-5	3	?
Cc1onc(-c2ccccc2)c1C(=O)Nc1nc2c(s1)CCCC2	-4	6	-3	19	6	-6
COc1ccc(C(=O)Nn2cnc3ccccc3c2=O)c(OC)c1	-2	0	-4	-7	.	5
N=c1c2c3c(sc2ncn1Cc1ccco1)CCCCC3	-5	3	4	-7	0	92*
CCn1c(C)nc2cc(C(=O)NNC(=S)Nc3ccc(F)cc3)ccc21	10	?	-4	-4	7	65
CCOC(=O)c1c(N)sc2c(NC(C)=O)cccc12	-7	?	-10	-6	0	98*
CCNC(=S)NN=Cc1ccc(C#N)cc1	.	.	.	.	7	.

Bioassay records from PubChem.
